What was measured:
NEDD8 activating enzyme = biological target: T1, NEDD8 activating enzyme (Homo sapiens, UniProt Q8TBC4); assay: Inhibition of recombinant NAE (unknown origin) in presence of ATP at Km concentration by HTRF assay; assay type: protein-complex assay
T1 sequence (Q8TBC4 whole entry): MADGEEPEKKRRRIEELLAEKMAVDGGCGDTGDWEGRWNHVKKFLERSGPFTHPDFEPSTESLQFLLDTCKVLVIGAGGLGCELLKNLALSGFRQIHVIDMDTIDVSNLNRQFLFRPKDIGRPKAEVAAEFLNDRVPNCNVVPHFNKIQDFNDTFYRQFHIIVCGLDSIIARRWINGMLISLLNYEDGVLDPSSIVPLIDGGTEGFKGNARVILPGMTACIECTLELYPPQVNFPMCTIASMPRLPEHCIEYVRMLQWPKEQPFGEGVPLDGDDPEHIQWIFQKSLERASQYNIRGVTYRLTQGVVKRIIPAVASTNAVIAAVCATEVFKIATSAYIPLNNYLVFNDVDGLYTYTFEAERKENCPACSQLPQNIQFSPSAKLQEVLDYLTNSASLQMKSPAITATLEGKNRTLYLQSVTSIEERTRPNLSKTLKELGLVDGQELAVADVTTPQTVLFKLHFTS
T1 sequence (Q13564 whole entry): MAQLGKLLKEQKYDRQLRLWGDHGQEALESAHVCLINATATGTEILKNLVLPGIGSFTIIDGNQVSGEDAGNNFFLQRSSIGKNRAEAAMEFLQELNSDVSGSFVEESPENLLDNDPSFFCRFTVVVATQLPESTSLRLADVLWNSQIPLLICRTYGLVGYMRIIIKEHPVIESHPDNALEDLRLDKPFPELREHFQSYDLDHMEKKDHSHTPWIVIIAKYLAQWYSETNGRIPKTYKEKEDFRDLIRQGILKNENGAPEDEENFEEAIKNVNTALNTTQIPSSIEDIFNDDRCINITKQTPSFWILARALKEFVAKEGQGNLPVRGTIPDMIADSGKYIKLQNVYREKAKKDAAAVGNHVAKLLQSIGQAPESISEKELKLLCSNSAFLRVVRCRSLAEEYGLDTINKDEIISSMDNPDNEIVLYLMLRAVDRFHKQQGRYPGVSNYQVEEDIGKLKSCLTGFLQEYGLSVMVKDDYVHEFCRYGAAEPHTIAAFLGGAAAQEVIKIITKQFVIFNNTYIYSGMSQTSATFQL

SUMO-activating enzyme [1] = biological target: T2, SUMO-activating enzyme (Homo sapiens, UniProt Q9UBT2); assay: Inhibition of SAE in human HCT116 cells assessed as redistribution of SUMO2/3 proteins from nucleus to cytosol preincubated for 2 hrs followed by compound washout and measured after 8 hrs by immunofluorescence assay; assay type: cell-based, HCT-116
T2 sequence (Q9UBE0 whole entry): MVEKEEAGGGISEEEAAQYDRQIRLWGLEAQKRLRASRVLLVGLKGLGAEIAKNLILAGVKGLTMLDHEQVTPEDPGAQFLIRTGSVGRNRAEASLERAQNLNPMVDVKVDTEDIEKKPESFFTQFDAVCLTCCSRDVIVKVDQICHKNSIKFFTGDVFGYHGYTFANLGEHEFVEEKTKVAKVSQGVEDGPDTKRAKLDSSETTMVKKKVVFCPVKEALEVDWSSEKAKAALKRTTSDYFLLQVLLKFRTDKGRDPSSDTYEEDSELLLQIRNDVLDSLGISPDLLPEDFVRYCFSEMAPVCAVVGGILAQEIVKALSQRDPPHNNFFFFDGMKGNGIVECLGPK
T2 sequence (Q9UBT2 whole entry): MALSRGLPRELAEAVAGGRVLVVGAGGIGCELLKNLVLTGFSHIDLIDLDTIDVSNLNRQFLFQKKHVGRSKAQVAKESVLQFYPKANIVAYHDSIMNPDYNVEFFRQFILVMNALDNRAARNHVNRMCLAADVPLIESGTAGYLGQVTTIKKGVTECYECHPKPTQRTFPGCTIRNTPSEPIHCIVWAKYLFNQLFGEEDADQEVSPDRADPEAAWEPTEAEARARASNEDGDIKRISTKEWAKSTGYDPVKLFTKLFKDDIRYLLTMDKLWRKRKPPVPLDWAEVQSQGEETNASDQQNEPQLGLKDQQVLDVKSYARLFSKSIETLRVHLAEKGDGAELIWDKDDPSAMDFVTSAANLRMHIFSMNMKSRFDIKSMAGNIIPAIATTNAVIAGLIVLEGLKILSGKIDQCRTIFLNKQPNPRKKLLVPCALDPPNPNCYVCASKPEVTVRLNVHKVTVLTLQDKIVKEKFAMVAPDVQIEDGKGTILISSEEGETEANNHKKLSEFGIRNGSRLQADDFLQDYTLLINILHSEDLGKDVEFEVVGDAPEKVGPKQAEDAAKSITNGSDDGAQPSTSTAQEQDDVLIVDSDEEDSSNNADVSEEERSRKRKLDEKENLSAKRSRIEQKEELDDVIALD
Method in brief: (§1)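 Washout format of the SUMO2/3 immunofluorescence assay in HCT116 cells. Cells were exposed to a range of concentrations for 2 h, then washed free of compound.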

SUMO-activating enzyme [2] = biological target: T2, SUMO-activating enzyme; assay: Inhibition of recombinant SAE (unknown origin) assessed as reduction in transfer of SUMO1 to UBC9 using SUMO1 as a substrate in presence of ATP at Km concentration by HTRF assay; assay type: protein-complex assay
Method in brief: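 HTRF transthiolation assay measuring transfer of SUMO1 to UBC9, the E2 for SAE.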

[3] = Inhibition of recombinant UAE (unknown origin) in presence of ATP at Km concentration by HTRF assay; set-up: species or system Homo sapiens
SUMO-activating enzyme [4] = biological target: T2, SUMO-activating enzyme; assay: Inhibition of SAE in human HCT116 cells assessed as reduction in redistribution of SUMO2/3 proteins from nucleus to cytosol incubated for 4 hrs by immunofluorescence assay; assay type: cell-based, HCT-116
Method in brief: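 HCT-116 cells exposed to compound across a concentration range for 4 h, then stained with anti-SUMO2/3 monoclonal antibody. Automated imaging scored the nuclear (inner) to cytoplasmic (outer) SUMO2/3 ratio. IC50 taken from the dose response.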

SUMO-activating enzyme [5] = biological target: T2, SUMO-activating enzyme; assay: Inhibition of SAE in human HCT116 cells assessed as redistribution of SUMO2/3 proteins from nucleus to cytosol preincubated for 2 hrs followed by compound washout and measured immediately by immunofluorescence assay; assay type: cell-based, HCT-116; method in brief: as §1

| SMILES | IC50 (NEDD8 activating enzyme) [nM] | IC50 (SUMO-activating enzyme [1]) [nM] | IC50 (SUMO-activating enzyme [2]) [nM] | IC50 [3] [nM] | IC50 (SUMO-activating enzyme [4]) [nM] | IC50 (SUMO-activating enzyme [5]) [nM] |
| --- | --- | --- | --- | --- | --- | --- |
| Cc1sc(C(=O)c2cncnc2N[C@@H]2C[C@H](COS(N)(=O)=O)[C@@H](O)C2)cc1C(O)c1cccc(Cl)c1 (some centres undefined) | 64 | 21 | 0.3 | > 1000 | 6 | 8 |
| NS(=O)(=O)OC[C@H]1C[C@@H](Nc2ncncc2C(=O)c2cc(C(O)c3cccc(Cl)c3)c(Cl)s2)C[C@@H]1O (some centres undefined) | 341 | 70 | 0.3 | > 1000 | 9 | 17 |
| NS(=O)(=O)OC[C@H]1C[C@@H](Nc2ncncc2C(=O)c2cc(C3NCCc4ccccc43)cs2)C[C@@H]1O (some centres undefined) | > 1000 | 503 | 1 | > 1000 | 78 | 365 |
| CC(O)(c1cccc(Cl)c1)c1csc(C(=O)c2cncnc2N[C@@H]2C[C@H](COS(N)(=O)=O)[C@@H](O)C2)c1 (some centres undefined) | 343 | 233 | 0.2 | > 1000 | 12 | 19 |
| NS(=O)(=O)OC[C@H]1C[C@@H](Nc2ncncc2C(=O)c2cc(C(O)c3cccc(Cl)n3)c(Cl)s2)C[C@@H]1O (some centres undefined) | 340 | 142 | 0.2 | > 1000 | 14 | 16 |
| Cc1sc(C(=O)c2cncnc2N[C@@H]2C[C@H](COS(N)(=O)=O)[C@@H](O)C2)cc1C1OCCc2ccc(Cl)nc21 (some centres undefined) | 203 | 89 | 0.1 | > 1000 | 20 | 18 |
| CC(N)(c1cccc(Cl)c1)c1csc(C(=O)c2cncnc2N[C@@H]2C[C@H](COS(N)(=O)=O)[C@@H](O)C2)c1 (some centres undefined) | > 1000 | 101 | 0.3 | > 1000 | 16 | 29 |
| NC(c1cccc(Cl)c1)c1csc(C(=O)c2cncnc2N[C@@H]2C[C@H](COS(N)(=O)=O)[C@@H](O)C2)c1 (stereo in doubt; 33) | > 1000 | 499 | 0.7 | – | 50 | 83 |
| NS(=O)(=O)OC[C@H]1C[C@@H](Nc2ncncc2C(=O)c2cc(C(O)c3cccc(Cl)c3)cs2)C[C@@H]1O (stereo in doubt; 30) | 114 | > 10000 | 1 | > 1000 | 660 | 1210 |
| CC(O)(c1csc(C(=O)c2cncnc2N[C@@H]2C[C@H](COS(N)(=O)=O)[C@@H](O)[C@H]2O)c1)c1cccc(Br)n1 (some centres undefined) | 31 | 361 | 0.1 | 616 | 47 | 251 |
| NS(=O)(=O)OC[C@H]1C[C@@H](Nc2ncncc2C(=O)c2cc(Cc3cccc(Cl)c3)c(Cl)s2)C[C@@H]1O | 681 | 1400 | 3.6 | > 1000 | 108 | 184 |
| CN(C)C(c1cccc(Cl)c1)c1csc(C(=O)c2cncnc2N[C@@H]2C[C@H](COS(N)(=O)=O)[C@@H](O)C2)c1 (some centres undefined) | > 1000 | – | 25 | > 1000 | 4170 | – |

— ChEMBL document CHEMBL4834402, “Discovery of TAK-981, a First-in-Class Inhibitor of SUMO-Activating Enzyme for the Treatment of Cancer” (J Med Chem, 2021)
